Published values of several laboratories.
Lines come from different studies, so protocols differ.
Observed: cell growth or viability

Compound	cell line	test	setting	IC50
CCCCC(=O)Nc1ccc(-c2ccc3ncn(CC4CC4)c(=O)c3c2)cn1	NCI-H1975	CCK-8	72 h	79 nM
O=C(Nc1ccc(Cl)cc1)Nc1nc2cc(-c3ccc4ncn(CCN5CCOCC5)c(=O)c4c3)ccc2s1	NCI-H1975	MTT	72 h	> 20000 nM
CC(C)(C)c1cnc(CSc2cnc(NC(=O)C3CCN(C(=O)CCCCCCCN4Cc5cc6c(cc5C4)C(=O)N(C4CCC(=O)NC4=O)C6=O)CC3)s2)o1 (centres unmarked)	A673	MTT	–	75.4 nM
O=C(NCCc1ccccc1)Nc1nc2cc(-c3ccc4ncn(CCN5CCOCC5)c(=O)c4c3)ccc2s1	NCI-H1975	MTT	72 h	3200 nM
CCCn1cnc2ccc(-c3ccc(NC(=O)CNCC)nc3)cc2c1=O	NCI-H1975	CCK-8	72 h	8790 nM
CN(C)CCn1cnc2ccc(-c3ccc4sc(NC(=O)Nc5ccc(F)cc5)nc4c3)cc2c1=O	NCI-H1975	MTT	72 h	1390 nM
CCCCC(=O)Nc1ccc(-c2ccc3ncn(CCC)c(=O)c3c2)cc1	NCI-H1975	CCK-8	72 h	9810 nM
c1ccc(Oc2ccc(Nc3c4c(nc5ccccc35)CCC4)cc2)cc1	HEK293	resazurin	72 h	11200 nM
CCCCn1cnc2ccc(-c3ccc(NC(=O)Nc4ccc(Cl)cc4)nc3)cc2c1=O	NCI-H1975	CCK-8	72 h	2550 nM
Nc1ccn([C@@H]2O[C@H](CO)[C@@H](O)C2(F)F)c(=O)n1	HEK293	MTT	24 h	24.2 µg/mL
CN1CCC(NC2CCc3[nH]c4c(C(N)=O)ccc(-c5ccccc5Cl)c4c3C2)CC1 (centres unmarked)	Pfeiffer	–	96 h	25.7 nM
CN(C)C(=O)c1cc2cnc(Nc3ccc(-c4ccc5c(=O)cc(N6CCOCC6)oc5c4)cc3)nc2n1C1CCCC1	HEK293	ATP luminescence	72 h	550 nM
CCCCn1cnc2ccc(-c3ccc(NC(=O)Nc4ccc(C(F)(F)F)cc4)nc3)cc2c1=O	NCI-H1975	CCK-8	72 h	6850 nM
Nc1nnc(-c2ccccc2O)cc1N1CC2CCC(C1)N2c1ccnc(F)c1	HCC515	ATP luminescence	7 days	> 1000 nM
CCC(=O)Nc1nc2cc(-c3ccc4ncn(Cc5ccccc5)c(=O)c4c3)ccc2s1	NCI-H1975	MTT	72 h	> 20000 nM
Cc1cnc(Nc2ccc(OCCN3CCCC3)cc2)nc1Nc1cccc(S(=O)(=O)NC(C)(C)C)c1	SET-2	CCK-8	–	1010 nM
O=C(Nc1ccc(C(F)(F)F)cc1)Nc1nc2cc(-c3ccc4ncn(CCN5CCOCC5)c(=O)c4c3)ccc2s1	NCI-H1975	MTT	72 h	1770 nM
CCCCC(=O)Nc1ccc(-c2ccc3ncn(CCC)c(=O)c3c2)c(C)n1	NCI-H1975	CCK-8	72 h	5440 nM
O=C(Nc1cccc(F)c1)Nc1nc2cc(-c3ccc4ncn(Cc5ccccc5)c(=O)c4c3)ccc2s1	NCI-H1975	MTT	72 h	> 20000 nM
Cc1ncsc1-c1ccc([C@H](C)NC(=O)[C@@H]2C[C@@H](O)CN2C(=O)[C@@H](NC(=O)CN2CCN(c3cc(-c4ccccc4O)nnc3N)CC2)C(C)(C)C)cc1	HCC515	ATP luminescence	7 days	182 nM
